Test results from ChEMBL document CHEMBL4304834, “3-Amino-chromanes and Tetrahydroquinolines as Selective 5-HT2B, 5-HT7, or σ1 Receptor Ligands” (ACS Med Chem Lett, 2019).

Columns and labels:
[1] = biological target: T1, 5-hydroxytryptamine receptor 3A (Homo sapiens) (UniProt P46098); assay: Displacement of [3H]-GR65630 from human recombinant 5-HT3 receptor expressed in HEKT cells at 10 uM after 90 mins by microbeta scintillation counting method relative to control; format: cell-based
T1 sequence (whole entry): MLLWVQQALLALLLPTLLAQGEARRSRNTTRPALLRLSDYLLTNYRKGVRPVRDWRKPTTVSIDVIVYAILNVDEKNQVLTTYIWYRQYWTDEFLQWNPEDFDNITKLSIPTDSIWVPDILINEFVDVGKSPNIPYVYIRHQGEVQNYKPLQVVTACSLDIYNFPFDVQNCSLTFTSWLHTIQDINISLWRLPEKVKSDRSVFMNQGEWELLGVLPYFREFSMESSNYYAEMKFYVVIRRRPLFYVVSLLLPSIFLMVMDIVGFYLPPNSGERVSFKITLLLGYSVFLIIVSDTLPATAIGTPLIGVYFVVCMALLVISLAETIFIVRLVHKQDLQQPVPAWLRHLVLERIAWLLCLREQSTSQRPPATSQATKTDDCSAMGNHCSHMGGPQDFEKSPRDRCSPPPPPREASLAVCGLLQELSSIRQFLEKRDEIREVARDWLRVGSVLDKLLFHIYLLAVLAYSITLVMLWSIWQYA
Summary of the method: (§1)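 Radioligand binding run by the NIMH Psychoactive Drug Screening Program. […] Otherwise Ki comes from sigmoidal curve fits of triplicate measurements in a single experiment, or is averaged over repeated experiments each run in triplicate.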

Mu-type opioid receptor = Mu-type opioid receptor (Homo sapiens, UniProt P35372); assay: Displacement of [3H]-DAMGO from human recombinant MOR receptor expressed in stable HEK cells after 90 mins by microbeta scintillation counting method; format: cell-based; summary of the method: as §1
Histamine H2 receptor = Histamine H2 receptor (Homo sapiens, UniProt P25021); assay: Displacement of [125I]-Iodoaminopotentidine from human recombinant histamine H2 receptor expressed in stable HEK cells at 10 uM after 90 mins by microbeta scintillation counting method relative to control; format: cell-based; summary of the method: as §1
[2] = biological target: 5-hydroxytryptamine receptor 5A (Homo sapiens, UniProt P47898); assay: Displacement of [3H]-LSD from human recombinant 5-HT5A receptor expressed in Flp-In CHO cells after 90 mins by microbeta scintillation counting method; format: cell-based; summary of the method: as §1
[3] = biological target: T2, Muscarinic acetylcholine receptor M1 (Homo sapiens) (UniProt P11229); assay: Displacement of [3H]-QNB/[3H]-NMS from human recombinant Muscarinic acetylcholine M1 receptor expressed in stable CHO cells at 10 uM after 90 mins by microbeta scintillation counting method relative to control; format: cell-based
T2 sequence (whole entry): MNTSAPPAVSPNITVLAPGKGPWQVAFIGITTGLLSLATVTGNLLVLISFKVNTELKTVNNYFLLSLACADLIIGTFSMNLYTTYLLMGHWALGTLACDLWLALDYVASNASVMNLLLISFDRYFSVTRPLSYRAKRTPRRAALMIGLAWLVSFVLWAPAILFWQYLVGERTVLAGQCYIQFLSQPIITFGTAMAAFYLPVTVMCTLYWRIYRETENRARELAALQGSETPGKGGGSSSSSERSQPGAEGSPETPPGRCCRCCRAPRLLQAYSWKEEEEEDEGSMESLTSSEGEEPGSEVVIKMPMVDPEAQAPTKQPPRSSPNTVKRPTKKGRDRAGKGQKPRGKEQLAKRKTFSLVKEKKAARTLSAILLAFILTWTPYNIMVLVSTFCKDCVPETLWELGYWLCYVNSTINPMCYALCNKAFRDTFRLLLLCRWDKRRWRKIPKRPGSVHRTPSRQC

[4] = biological target: 5-hydroxytryptamine receptor 6 (Homo sapiens, UniProt P50406); assay: Displacement of [3H]-LSD from human recombinant 5-HT6 receptor expressed in stable HEK cells at 10 uM after 90 mins by microbeta scintillation counting method relative to control; format: cell-based; summary of the method: as §1
[5] = biological target: T3, Alpha-1B adrenergic receptor (Homo sapiens, UniProt P35368); assay: Displacement of [3H]-Prazosin from human recombinant adrenergic Alpha1B receptor expressed in HEKT cells after 90 mins by microbeta scintillation counting method; format: cell-based
T3 sequence (P35368 whole entry): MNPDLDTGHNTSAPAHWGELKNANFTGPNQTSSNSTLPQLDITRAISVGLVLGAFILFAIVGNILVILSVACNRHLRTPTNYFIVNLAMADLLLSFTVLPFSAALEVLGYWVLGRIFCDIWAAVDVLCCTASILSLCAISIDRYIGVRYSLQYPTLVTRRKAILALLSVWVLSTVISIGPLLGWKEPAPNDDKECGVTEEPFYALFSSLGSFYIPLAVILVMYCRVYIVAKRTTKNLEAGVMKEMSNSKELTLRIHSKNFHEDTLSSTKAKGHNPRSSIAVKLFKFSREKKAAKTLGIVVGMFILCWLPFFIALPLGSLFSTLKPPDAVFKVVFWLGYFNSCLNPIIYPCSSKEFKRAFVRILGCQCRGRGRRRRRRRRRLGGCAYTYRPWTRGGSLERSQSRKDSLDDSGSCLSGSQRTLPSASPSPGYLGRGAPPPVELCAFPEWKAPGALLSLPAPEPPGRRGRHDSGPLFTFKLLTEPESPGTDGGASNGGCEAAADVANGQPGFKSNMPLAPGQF
Summary of the method: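 Radioligand binding was run by the NIMH Psychoactive Drug Screening Program. Compounds were first screened at 10 μM. Those giving ≥50% binding were taken to full competition curves. Ki is reported as pKi from a sigmoidal curve fit of triplicate measurements in a single experiment; the error is the curve-fit error.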

[6] = biological target: 5-hydroxytryptamine receptor 1B (Homo sapiens, UniProt P28222); assay: Displacement of [3H]5-CT from human recombinant 5-HT1B receptor expressed in stable HEK cells at 10 uM after 90 mins by microbeta scintillation counting method relative to control; format: cell-based
[7] = biological target: Sigma intracellular receptor 2 (Homo sapiens, UniProt Q5BJF2); assay: Displacement of […] from human recombinant sigma2 receptor expressed in HEKT cells at 10 uM after 90 mins by microbeta scintillation counting method relative to control; format: cell-based; summary of the method: as §1
[8] = Displacement of [3H]-PK11195 from PBR receptor in rat brain after 90 mins by microbeta scintillation counting method; format: tissue-based
Summary of the method: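 Radioligand binding run by the NIMH Psychoactive Drug Screening Program. Otherwise Ki comes from sigmoidal curve fits of triplicate measurements in a single experiment, or is averaged over repeated experiments each run in triplicate.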

[9] = biological target: T4, 5-hydroxytryptamine receptor 3A (Homo sapiens, UniProt P46098); assay: Displacement of [3H]-GR65630 from human recombinant 5-HT3 receptor expressed in HEKT cells after 90 mins by microbeta scintillation counting method; format: cell-based; summary of the method: as §1
T4 sequence (P46098 whole entry): T1 sequence (whole entry)

Sequence of 5-hydroxytryptamine receptor 1B (P28222 whole entry): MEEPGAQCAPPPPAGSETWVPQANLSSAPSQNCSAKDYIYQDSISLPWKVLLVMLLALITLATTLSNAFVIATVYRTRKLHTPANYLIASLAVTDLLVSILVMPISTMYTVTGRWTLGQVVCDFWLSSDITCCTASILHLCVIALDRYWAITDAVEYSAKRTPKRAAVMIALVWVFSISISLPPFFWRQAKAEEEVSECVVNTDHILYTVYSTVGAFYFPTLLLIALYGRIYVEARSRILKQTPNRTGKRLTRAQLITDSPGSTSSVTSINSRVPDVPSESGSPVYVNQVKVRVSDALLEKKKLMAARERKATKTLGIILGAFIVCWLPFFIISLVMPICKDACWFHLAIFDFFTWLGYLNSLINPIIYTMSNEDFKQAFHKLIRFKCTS
Sequence of Mu-type opioid receptor (P35372 whole entry): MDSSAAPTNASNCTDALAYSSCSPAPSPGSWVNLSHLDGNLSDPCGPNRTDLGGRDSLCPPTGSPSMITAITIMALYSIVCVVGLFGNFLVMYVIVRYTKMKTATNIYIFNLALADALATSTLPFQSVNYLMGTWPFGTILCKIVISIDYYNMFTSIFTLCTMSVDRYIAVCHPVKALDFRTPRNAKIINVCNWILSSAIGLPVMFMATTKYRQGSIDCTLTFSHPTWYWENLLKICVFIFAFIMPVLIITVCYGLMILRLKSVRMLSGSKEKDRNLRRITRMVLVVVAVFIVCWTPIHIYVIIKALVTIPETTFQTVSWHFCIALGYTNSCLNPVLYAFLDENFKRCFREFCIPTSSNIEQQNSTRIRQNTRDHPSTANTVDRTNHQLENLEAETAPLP
Sequence of Sigma intracellular receptor 2 (Q5BJF2 whole entry): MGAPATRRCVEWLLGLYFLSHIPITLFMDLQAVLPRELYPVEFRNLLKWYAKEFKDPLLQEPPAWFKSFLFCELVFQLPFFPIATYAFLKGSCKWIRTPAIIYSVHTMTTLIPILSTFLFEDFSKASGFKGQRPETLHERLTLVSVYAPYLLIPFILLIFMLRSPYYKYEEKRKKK
Sequence of 5-hydroxytryptamine receptor 6 (P50406 whole entry): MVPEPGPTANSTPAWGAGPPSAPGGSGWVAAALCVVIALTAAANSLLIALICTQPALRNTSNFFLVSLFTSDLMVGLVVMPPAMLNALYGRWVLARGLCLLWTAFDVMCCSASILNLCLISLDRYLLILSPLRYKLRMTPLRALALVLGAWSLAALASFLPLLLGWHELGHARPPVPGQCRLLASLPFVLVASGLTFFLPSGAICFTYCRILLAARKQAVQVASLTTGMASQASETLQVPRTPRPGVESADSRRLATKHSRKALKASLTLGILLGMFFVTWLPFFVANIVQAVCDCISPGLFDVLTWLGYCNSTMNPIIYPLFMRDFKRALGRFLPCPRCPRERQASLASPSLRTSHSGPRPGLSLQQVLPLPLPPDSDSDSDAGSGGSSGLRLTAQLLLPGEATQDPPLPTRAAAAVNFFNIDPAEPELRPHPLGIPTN
Sequence of 5-hydroxytryptamine receptor 5A (P47898 whole entry): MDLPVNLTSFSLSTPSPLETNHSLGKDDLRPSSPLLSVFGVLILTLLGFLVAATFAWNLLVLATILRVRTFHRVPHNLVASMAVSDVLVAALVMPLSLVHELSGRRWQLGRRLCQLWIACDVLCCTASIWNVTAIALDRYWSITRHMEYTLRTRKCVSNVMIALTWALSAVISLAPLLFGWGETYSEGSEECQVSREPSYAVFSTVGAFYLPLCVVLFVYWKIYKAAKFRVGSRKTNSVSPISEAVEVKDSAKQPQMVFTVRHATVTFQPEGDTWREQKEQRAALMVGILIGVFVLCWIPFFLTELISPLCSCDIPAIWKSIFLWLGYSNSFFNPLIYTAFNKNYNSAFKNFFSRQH
Sequence of Histamine H2 receptor (P25021 whole entry): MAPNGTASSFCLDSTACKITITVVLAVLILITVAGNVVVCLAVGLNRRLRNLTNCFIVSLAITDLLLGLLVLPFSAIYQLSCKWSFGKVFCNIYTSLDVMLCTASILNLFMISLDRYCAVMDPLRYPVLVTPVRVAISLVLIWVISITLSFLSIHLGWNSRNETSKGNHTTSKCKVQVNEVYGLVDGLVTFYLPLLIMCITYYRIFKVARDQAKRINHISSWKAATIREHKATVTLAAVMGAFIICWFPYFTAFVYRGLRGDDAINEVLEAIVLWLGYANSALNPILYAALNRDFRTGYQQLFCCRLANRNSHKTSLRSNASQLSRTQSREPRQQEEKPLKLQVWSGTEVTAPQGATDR

**Q.** What does the source list for `CC[C@H]1c2cc(C)ccc2OC[C@@]1(C)N` (racemic)?
**A.** inhibition [1]: < 50%; Ki (Mu-type opioid receptor): > 10 µM; inhibition (Histamine H2 receptor): < 50%; Ki [2]: > 10 µM; inhibition [3]: < 50%; inhibition [4]: < 50%; Ki [5]: > 10 µM; inhibition [6]: < 50%; inhibition [7]: < 50%; pKi [8]: < 5; Ki [9]: > 10 µM

**Q.** With `C[C@@]12CN(c3ccccc3)c3ccccc3[C@@H]1CCN2` (racemic) as the compound, how does the Ki (Mu-type opioid receptor) read?
**A.** > 10 µM

**Q.** What about the Ki [5] of the same compound?
**A.** > 10 µM

**Q.** And the Ki [9]?
**A.** > 10 µM

**Q.** For `CC[C@H]1c2cc(OC)ccc2CC[C@@]1(C)N` (racemic), which inhibition [1] is on record?
**A.** < 50%

**Q.** And the Ki (Mu-type opioid receptor)?
**A.** 2 µM

**Q.** And the inhibition (Histamine H2 receptor)?
**A.** < 50%

**Q.** And the Ki [2]?
**A.** 2 µM

**Q.** What about the inhibition [3] of the same compound?
**A.** < 50%

**Q.** And the inhibition [4]?
**A.** < 50%

**Q.** What about the Ki [5] of the same compound?
**A.** > 10 µM

**Q.** What about the inhibition [6] of the same compound?
**A.** < 50%

**Q.** What about the inhibition [7] of the same compound?
**A.** < 50%

**Q.** What about the pKi [8] of the same compound?
**A.** < 5

**Q.** What about the Ki [9] of the same compound?
**A.** > 10 µM

**Q.** For `COc1cc(OC)c2c(c1)OC[C@@]1(C)NCC[C@@H]21` (racemic), which inhibition [1] is on record?
**A.** < 50%

**Q.** And the Ki (Mu-type opioid receptor)?
**A.** > 10 µM

**Q.** What about the inhibition (Histamine H2 receptor) of the same compound?
**A.** < 50%

**Q.** And the inhibition [3]?
**A.** < 50%

**Q.** And the inhibition [4]?
**A.** < 50%

**Q.** What about the Ki [5] of the same compound?
**A.** > 10 µM

**Q.** What about the inhibition [6] of the same compound?
**A.** < 50%

**Q.** And the inhibition [7]?
**A.** < 50%

**Q.** What about the pKi [8] of the same compound?
**A.** < 5

**Q.** What about the Ki [9] of the same compound?
**A.** > 10 µM

**Q.** For `CC[C@H]1c2ccccc2N(c2ccccc2)C[C@@]1(C)N` (racemic), which Ki (Mu-type opioid receptor) is on record?
**A.** > 10 µM

**Q.** And the Ki [2]?
**A.** > 10 µM

**Q.** And the Ki [5]?
**A.** > 10 µM

**Q.** What about the Ki [9] of the same compound?
**A.** > 10 µM
